Laboratory results: ChEMBL document CHEMBL4138179, “Design, synthesis and cytotoxic activity of N-Modified oleanolic saponins bearing A glucosamine” (Eur J Med Chem, 2018)
pIC50: −log10 of the molar value.

Legend:
HL-60 [1] = test: Cytotoxicity against human HL60 cells assessed as cell growth inhibition after 48 hrs by MTT assay; type: functional, cell-based; details: HL-60, 48 h
Procedure, shortened: (§1)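 Cells from ATCC; HL-60 grown in IMDM, PC-3 in RPMI 1640, HT29 in DMEM, each with 10% FBS and penicillin/streptomycin, 37 °C, 5% CO2. Cells incubated without or with compound at the indicated concentrations and times. Mitochondrial MTT reduction read at 570 nm on a plate reader. IC50 given as mean ± SD of at least three independent experiments.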

HT-29 = test: Cytotoxicity against human HT-29 cells assessed as cell growth inhibition after 48 hrs by MTT assay; type: functional, cell-based; details: HT-29, 48 h; procedure, shortened: as §1
PC-3 = test: Cytotoxicity against human PC3 cells assessed as cell growth inhibition after 48 hrs by MTT assay; type: functional, cell-based; details: PC-3, 48 h; procedure, shortened: as §1
[2] = Drug uptake in human HL60 cells at 15 uM for 15 hrs by DBCO-488 probe based fluorescence confocal microscopy; type: ADME, cell-based; details: hl-60, 15 h
Procedure, shortened: (§2)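 HL-60 cells treated with azido-bearing compound (15 μM, 15 h); DMSO-diluted control. Cells fixed in 99% alcohol, permeabilized with 0.1% Triton X-100 in PBS for 15 min, then washed. Copper-free labeling with DBCO-488 (2 μM) plus 0.5 mg/mL BSA in PBS for 6 h. RedDot2 nuclear and CellBrite Blue membrane counterstains; imaged by confocal fluorescence microscopy.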

[3] = Drug uptake in human HL60 cell membrane at 15 uM for 15 hrs by DBCO-488-based fluorescence confocal microscopy; type: ADME, cell membranes; details: hl-60, 15 h; procedure, shortened: as §2
HL-60 [4] = test: Induction of mitochondrial membrane depolarization in human HL60 cells after 24 hrs by JC-1 staining based flow cytometry; type: functional, cell-based
Procedure, shortened: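 HL-60 cells exposed to a range of compound concentrations under the MTT culture conditions, untreated control included. After 1 day, cells stained with JC-1 (final 2 μM) at 37 °C for 30 min, then harvested. Flow cytometry gives the percentage loss of mitochondrial membrane potential.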

SMILES: CCCCOC(=O)N[C@H]1[C@H](O[C@H]2CC[C@]3(C)[C@H]4CC=C5[C@@H]6CC(C)(C)CC[C@]6(C(=O)O)CC[C@@]5(C)[C@]4(C)CC[C@H]3C2(C)C)O[C@H](CO)[C@@H](O)[C@@H]1O
- pIC50 (HL-60 [1]): 5.65
- pIC50 (HT-29): 4.74
- pIC50 (PC-3): 4.82

SMILES: CC1(C)CC[C@]2(C(=O)O)CC[C@]3(C)C(=CC[C@@H]4[C@@]5(C)CC[C@H](O)C(C)(C)[C@@H]5CC[C@]43C)[C@@H]2C1 [OLEANOLIC_ACID]
- pIC50 (HL-60 [1]): < 4.52
- pIC50 (HT-29): < 4.52
- pIC50 (PC-3): < 4.52

SMILES: CCCCCCCCCCCCCC(=O)N[C@H]1[C@H](O[C@H]2CC[C@]3(C)[C@H]4CC=C5[C@@H]6CC(C)(C)CC[C@]6(C(=O)O)CC[C@@]5(C)[C@]4(C)CC[C@H]3C2(C)C)O[C@H](CO)[C@@H](O)[C@@H]1O
- pIC50 (HL-60 [1]): 4.97
- pIC50 (HT-29): < 4.52
- pIC50 (PC-3): < 4.52

SMILES: CC1(C)CC[C@]2(C(=O)O)CC[C@]3(C)C(=CC[C@H]4C3(C)CC[C@H]3C(C)(C)[C@@H](O[C@@H]5O[C@H](CO)[C@@H](O)[C@H](O)[C@H]5NC(=O)CCc5cn(-c6cc7ccc(O)cc7oc6=O)nn5)CC[C@@]34C)[C@@H]2C1 (single isomer, unassigned)
- Drug uptake [2]: Active

SMILES: CCCCCCCCCCCC(=O)N[C@H]1[C@H](O[C@H]2CC[C@]3(C)[C@H]4CC=C5[C@@H]6CC(C)(C)CC[C@]6(C(=O)O)CC[C@@]5(C)[C@]4(C)CC[C@H]3C2(C)C)O[C@H](CO)[C@@H](O)[C@@H]1O
- pIC50 (HL-60 [1]): 5.80
- pIC50 (HT-29): < 4.52
- pIC50 (PC-3): 4.67

SMILES: CCCCCCCC(=O)N[C@H]1[C@H](O[C@H]2CC[C@]3(C)[C@H]4CC=C5[C@@H]6CC(C)(C)CC[C@]6(C(=O)O)CC[C@@]5(C)[C@]4(C)CC[C@H]3C2(C)C)O[C@H](CO)[C@@H](O)[C@@H]1O
- pIC50 (HL-60 [1]): 5.77
- pIC50 (HT-29): 4.66
- pIC50 (PC-3): 4.71

SMILES: O=c1[nH]cc(F)c(=O)[nH]1 [FLUOROURACIL]
- pIC50 (HL-60 [1]): < 4.52
- pIC50 (HT-29): 5.08
- pIC50 (PC-3): < 4.52

SMILES: CC(=O)N[C@H]1[C@H](O[C@H]2CC[C@]3(C)[C@H]4CC=C5[C@@H]6CC(C)(C)CC[C@]6(C(=O)O)CC[C@@]5(C)[C@]4(C)CC[C@H]3C2(C)C)O[C@H](CO)[C@@H](O)[C@@H]1O
- pIC50 (HL-60 [1]): 4.99
- pIC50 (HT-29): < 4.52
- pIC50 (PC-3): < 4.52

SMILES: CC1(C)CC[C@]2(C(=O)O)CC[C@]3(C)C(=CC[C@@H]4[C@@]5(C)CC[C@H](O[C@@H]6O[C@H](CO)[C@@H](O)[C@H](O)[C@H]6NC(=O)CN=[N+]=[N-])C(C)(C)[C@@H]5CC[C@]43C)[C@@H]2C1
- pIC50 (HL-60 [1]): 5.04
- pIC50 (HT-29): 4.64
- Drug uptake [3]: Active
- pIC50 (PC-3): 4.65

SMILES: CCCCCCCCCOC(=O)N[C@H]1[C@H](O[C@H]2CC[C@]3(C)[C@H]4CC=C5[C@@H]6CC(C)(C)CC[C@]6(C(=O)O)CC[C@@]5(C)[C@]4(C)CC[C@H]3C2(C)C)O[C@H](CO)[C@@H](O)[C@@H]1O
- pIC50 (HL-60 [1]): 5.91
- pIC50 (HT-29): 4.66
- pIC50 (PC-3): 4.79

SMILES: CCCCCCCCC(=O)N[C@H]1[C@H](O[C@H]2CC[C@]3(C)[C@H]4CC=C5[C@@H]6CC(C)(C)CC[C@]6(C(=O)O)CC[C@@]5(C)[C@]4(C)CC[C@H]3C2(C)C)O[C@H](CO)[C@@H](O)[C@@H]1O
- pIC50 (HL-60 [1]): 5.84
- pIC50 (HT-29): 4.64
- pIC50 (PC-3): 4.83

SMILES: CCCCCCC(=O)N[C@H]1[C@H](O[C@H]2CC[C@]3(C)[C@H]4CC=C5[C@@H]6CC(C)(C)CC[C@]6(C(=O)O)CC[C@@]5(C)[C@]4(C)CC[C@H]3C2(C)C)O[C@H](CO)[C@@H](O)[C@@H]1O
- Activity (HL-60 [4]): Dose-dependent effect
- pIC50 (HL-60 [1]): 5.55
- pIC50 (HT-29): < 4.52
- pIC50 (PC-3): < 4.52

SMILES: CCCCCCOC(=O)N[C@H]1[C@H](O[C@H]2CC[C@]3(C)[C@H]4CC=C5[C@@H]6CC(C)(C)CC[C@]6(C(=O)O)CC[C@@]5(C)[C@]4(C)CC[C@H]3C2(C)C)O[C@H](CO)[C@@H](O)[C@@H]1O
- pIC50 (HL-60 [1]): 5.84
- pIC50 (HT-29): 4.67
- pIC50 (PC-3): 4.86

SMILES: CCCCCCCCCCCCCCCC(=O)N[C@H]1[C@H](O[C@H]2CC[C@]3(C)[C@H]4CC=C5[C@@H]6CC(C)(C)CC[C@]6(C(=O)O)CC[C@@]5(C)[C@]4(C)CC[C@H]3C2(C)C)O[C@H](CO)[C@@H](O)[C@@H]1O
- pIC50 (HL-60 [1]): < 4.52
- pIC50 (HT-29): < 4.52
- pIC50 (PC-3): < 4.52

SMILES: CC(=O)N[C@H]1[C@H](O[C@H]2CC[C@]3(C)[C@H]4CC=C5[C@@H]6CC(C)(C)CC[C@]6(C(=O)O)CC[C@@]5(C)[C@]4(C)CC[C@H]3C2(C)C)O[C@H](CO)[C@H](O)[C@@H]1O
- pIC50 (HL-60 [1]): 4.94
- pIC50 (HT-29): 4.63
- pIC50 (PC-3): 4.63

SMILES: C#CCCC(=O)N[C@H]1[C@H](O[C@H]2CC[C@]3(C)[C@H]4CC=C5[C@@H]6CC(C)(C)CC[C@]6(C(=O)O)CC[C@@]5(C)[C@]4(C)CC[C@H]3C2(C)C)O[C@H](CO)[C@@H](O)[C@@H]1O
- pIC50 (HL-60 [1]): 4.97
- pIC50 (HT-29): < 4.52
- Drug uptake [3]: Active
- pIC50 (PC-3): < 4.52

SMILES: COC(=O)N[C@H]1[C@H](O[C@H]2CC[C@]3(C)[C@H]4CC=C5[C@@H]6CC(C)(C)CC[C@]6(C(=O)O)CC[C@@]5(C)[C@]4(C)CC[C@H]3C2(C)C)O[C@H](CO)[C@@H](O)[C@@H]1O
- pIC50 (HL-60 [1]): 4.94
- pIC50 (HT-29): < 4.52
- pIC50 (PC-3): < 4.52

SMILES: CCCCCCCOC(=O)N[C@H]1[C@H](O[C@H]2CC[C@]3(C)[C@H]4CC=C5[C@@H]6CC(C)(C)CC[C@]6(C(=O)O)CC[C@@]5(C)[C@]4(C)CC[C@H]3C2(C)C)O[C@H](CO)[C@@H](O)[C@@H]1O
- pIC50 (HL-60 [1]): 6.12
- pIC50 (HT-29): 4.66
- pIC50 (PC-3): 4.81

SMILES: CCCCCCCCNC(=O)N[C@H]1[C@H](O[C@H]2CC[C@]3(C)[C@H]4CC=C5[C@@H]6CC(C)(C)CC[C@]6(C(=O)O)CC[C@@]5(C)[C@]4(C)CC[C@H]3C2(C)C)O[C@H](CO)[C@@H](O)[C@@H]1O
- pIC50 (HL-60 [1]): 5.67
- pIC50 (HT-29): < 4.52
- pIC50 (PC-3): < 4.52
